Source: PubChem BioAssay
This is one part of a sample in which hits are shown more often than they occur.
KDM4C inh: inhibitors of GASC-1 (KDM4C) histone demethylase, primary screen, biochemical, single concentration HTS. GST-KDM4C 2-372, H3K9me3 peptide, LANCE TR-FRET. Lysine-specific demethylase 4C (Homo sapiens), Q9H3R0. inhibition, % at 12.5 µM. 96,000 tested, 0.15% active;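 active = mean replicate inhibition above about 25%, with at least 55% of replicates also reaching it, limit read from the data, passing the limit was not always enough; inconclusive = only one of those two conditions met; inactive = neither condition met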
Target sequence (Q9H3R0 2-372 limits assumed): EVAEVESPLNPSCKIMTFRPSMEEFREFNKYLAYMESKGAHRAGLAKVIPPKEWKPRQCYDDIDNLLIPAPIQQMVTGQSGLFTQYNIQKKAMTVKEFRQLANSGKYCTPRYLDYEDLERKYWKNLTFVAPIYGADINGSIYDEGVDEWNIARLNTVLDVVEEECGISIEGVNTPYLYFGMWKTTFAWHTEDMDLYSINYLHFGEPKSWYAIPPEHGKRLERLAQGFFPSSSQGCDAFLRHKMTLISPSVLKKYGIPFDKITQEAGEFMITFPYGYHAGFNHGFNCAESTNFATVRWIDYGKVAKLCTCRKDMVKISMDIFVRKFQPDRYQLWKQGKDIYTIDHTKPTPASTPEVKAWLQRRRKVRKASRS
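Material: GST-tagged GASC-1 (JMJD2C) catalytic fragment, aa 2-372 / Quantity: enzyme final amount 10 nM / Medium: HEPES buffer, pH 7.5, plus ascorbate / Doses: one test concentration per compound / Incubation: 30 min reaction, 60 min detection, RT / Measured by: LANCE TR-FRET / Read-out: inhibition from TR-FRET ratio decrease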
T cruzi growth-1: T. cruzi intracellular proliferation inhibitors, primary screen, cell-based, beta-gal Tulahuen parasites, NIH3T3 host, luminescence. T. cruzi beta-gal in NIH3T3, GalScreen luminescence, 90 h. inhibition, % at 8.34 µM. 77,000 tested, 5.9% active. AID 624255, 2012;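 active = mean inhibition above about 93%, with at least 55% of replicates each passing it, limit read from the data, passing the limit was not always enough; inconclusive = only one of those two conditions holds; inactive = neither condition holds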
IDH1 R132H inh: inhibitors of IDH1 R132H reductase, primary screen, biochemical, plate reader, single point; Isocitrate dehydrogenase [NADP] cytoplasmic (Homo sapiens), O75874; diaphorase/resazurin fluorescence, 60 min; inhibition, % at 10 µM; 70,000 tested, 0.18% active; in the data active = inhibition above about 34%; inconclusive = no clear call, values can overlap the other calls; inactive = below about 11%;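 note: 0% = DMSO and 100% = no enzyme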
Target sequence (O75874 whole entry R132H): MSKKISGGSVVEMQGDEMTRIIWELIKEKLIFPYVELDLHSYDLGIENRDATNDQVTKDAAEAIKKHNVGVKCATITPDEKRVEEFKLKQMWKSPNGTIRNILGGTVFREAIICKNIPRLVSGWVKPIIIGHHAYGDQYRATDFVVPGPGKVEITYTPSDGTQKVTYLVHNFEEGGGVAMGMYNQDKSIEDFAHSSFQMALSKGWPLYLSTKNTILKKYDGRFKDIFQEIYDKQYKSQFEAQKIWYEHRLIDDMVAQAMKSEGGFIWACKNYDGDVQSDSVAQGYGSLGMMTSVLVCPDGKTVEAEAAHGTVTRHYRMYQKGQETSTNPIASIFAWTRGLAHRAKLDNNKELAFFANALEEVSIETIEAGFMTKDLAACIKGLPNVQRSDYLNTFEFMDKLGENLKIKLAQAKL
T cruzi growth-2: T. cruzi intracellular proliferation inhibitors, confirmation, cell-based, NIH3T3 host, beta-gal parasite, luminescence, cherry-pick | inhibition, % at 8.35 µM | AID 651739, 2012 | 5,600 tested, 72% active | shares compounds with T cruzi growth-1 | T. cruzi beta-gal in NIH3T3, GalScreen luminescence, 90 h;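 active = mean replicate inhibition above about 95% and at least 55% of replicates individually reaching it, limit read from the data; inconclusive = only one of the two criteria is met; inactive = neither criterion is met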
T cruzi growth-3: inhibitors of intracellular T. cruzi replication, confirmation, NIH3T3 host cells, beta-gal parasites, cherry-pick, set 2 | inhibition, % at 2.09 µM | 5,600 tested, 21% active | T. cruzi beta-gal in NIH3T3, GalScreen luminescence, 90 h | AID 651740, 2012 | shares compounds with T cruzi growth-1;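 active = mean inhibition above about 95%, with at least 55% of replicates also reaching it, limit read from the data; inconclusive = meets just one of the two conditions; inactive = meets neither condition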;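 note: plate controls were neutral control median for no effect and positive control median for full effect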
3T3 cytotox: cytotoxicity in mouse NIH/3T3 fibroblasts, confirmation, cytotoxicity control for T. cruzi proliferation inhibitor project, cell-based, cherry-pick, single point. shares compounds with T cruzi growth-1. NIH/3T3 viability, CellTiter-Glo ATP luminescence, 90 h. cytotoxicity (signal decrease), % at 8.35 µM. 5,600 tested, 14% active. AID 651742, 2012;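 active = mean signal decrease across replicates above about 35% based on untreated-well scatter, with enough replicates individually passing, limit read from the data; inconclusive = no rule stated though some were filed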;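 note: 0% = median of neutral control wells and 100% = median of positive control wells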
NIH3T3 tox 2: NIH/3T3 fibroblast cytotoxicity, confirmation, cytotoxicity control, cell-based, cherry-pick, single point, set 2 | shares compounds with T cruzi growth-1 | NIH/3T3 viability, CellTiter-Glo ATP luminescence, 90 h | inhibition, % at 24.9 µM | 5,600 tested, 56% active | AID 651744, 2012;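 active = mean loss of cell viability signal at or above a set limit, and enough replicates individually reaching it; inconclusive = meets only the mean limit or only the replicate share; inactive = meets neither condition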;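 note: 0% = median of neutral control wells and 100% = median of positive control wells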
* hit, by the source's call; ? = inconclusive; nt = no result given.

SMILES | KDM4C inh | T cruzi growth-1 | IDH1 R132H inh | T cruzi growth-2 | T cruzi growth-3 | 3T3 cytotox | NIH3T3 tox 2
O=P(CCNCc1cccnc1)(c1ccccc1)c1ccccc1 | nt | nt | 1 | nt | nt | nt | nt
CCn1c(SCC(=O)Nc2ccc(Br)cc2)nnc1-c1ccccc1 | nt | nt | 0 | nt | nt | nt | nt
C[C@@H]1CCCCO[C@@H](CN(C)C(=O)Nc2ccc(F)cc2)[C@@H](C)CN([C@H](C)CO)C(=O)c2cc(NC(=O)Nc3ccc4c(c3)OCO4)ccc2O1 | 0 | -23 | 3 | nt | nt | nt | nt
CCOc1ccccc1CN1CCN(Cc2cc(Br)ccc2O)CC1 | nt | nt | 0 | nt | nt | nt | nt
COc1ccc(-c2cc(=O)c3c(O)c(OC)c(O)c(OC)c3o2)cc1 | nt | nt | 1 | nt | nt | nt | nt
Cc1cccc(-c2ccc([C@H]3[C@@H](CO)N4CCCCN(Cc5ccncc5)C[C@@H]34)cc2)c1 | 4 | 103* | nt | 111* | 68 | 25 | 105*
C[C@@H]1CN([C@@H](C)CO)C(=O)c2c(c3ccccc3n2C)-c2ccccc2CO[C@@H]1CN(C)S(=O)(=O)c1ccc(Cl)cc1 | 0 | 100* | 0 | 98* | 102* | 3 | 66*
C[C@H]1CN([C@@H](C)CO)C(=O)Cc2cc(N(C)C)ccc2O[C@H]1CN(C)Cc1ccc2c(c1)OCO2 | 2 | 1 | -6 | nt | nt | nt | nt
Cc1noc(C)c1NC(=O)Nc1cccc2c1O[C@H](CN(C)S(=O)(=O)c1cn(C)cn1)[C@H](C)CN([C@@H](C)CO)C2=O | -2 | -9 | 1 | nt | nt | nt | nt
CC(C)CC#Cc1ccc2c(c1)O[C@@H](CN(C)Cc1ccccc1)[C@@H](C)CN([C@H](C)CO)S2(=O)=O | 0 | 0 | 5 | nt | nt | nt | nt
O=C(C[C@@H]1CC[C@H]2[C@@H](COC[C@@H](O)CN2S(=O)(=O)c2ccccc2)O1)Nc1ccccc1 | 0 | -14 | nt | nt | nt | nt | nt
O=S(=O)(Nc1ncccn1)c1ccc(NC(=S)Nc2ccc3c(c2)OCCO3)cc1 | nt | nt | 1 | nt | nt | nt | nt
COc1ccc(NC(=O)Nc2ccc3c(c2)C(=O)N([C@@H](C)CO)C[C@H](C)[C@@H](CN(C)Cc2ccccc2)OCCCC[C@@H](C)O3)cc1 | 1 | 69 | 1 | nt | nt | nt | nt
C[C@H](CO)N1C[C@H](C)[C@H](CN(C)C(=O)Nc2ccc3c(c2)OCO3)Oc2cc(C#Cc3ccccc3)ccc2S1(=O)=O | 0 | 131* | 0 | 108* | 94 | -18 | 19
O=C(C1CCCC1)N1CCCCN2[C@H](CO)[C@H](c3ccc(-c4cccc(F)c4)cc3)[C@H]2C1 | nt | 118* | nt | 108* | 75 | 8 | 102*
O=C(NC[C@H]1[C@H](c2ccccc2)[C@@H](CO)N1Cc1ccccn1)C1CCCC1 | 4 | -65 | nt | nt | nt | nt | nt
COc1ccc(CN(C)C[C@H]2OCCCC[C@@H](C)Oc3ccc(NC(=O)C4CCCCC4)cc3C(=O)N([C@H](C)CO)C[C@H]2C)cc1 | -1 | 104* | 4 | 102* | 60 | 15 | 96*
CCCNC(=O)N1[C@H](CO)[C@H](c2ccccc2)[C@@H]1C#N | -1 | 21 | 0 | nt | nt | nt | nt
O=C1C(=O)N(CCN2CCOCC2)C(c2ccc(Cl)cc2)C1C(=O)c1cccs1 (stereo unspecified) | nt | nt | 0 | nt | nt | nt | nt
COc1cccc(-c2cc(C(F)(F)F)n3nc(C(=O)Nc4cc(C)nn4-c4ccccc4)cc3n2)c1 | nt | nt | 0 | nt | nt | nt | nt
O=C(Nc1cccc(F)c1)N1CCCCN2[C@H](CO)[C@@H](c3ccc(-c4ccccc4F)cc3)[C@@H]2C1 | 0 | 68 | nt | nt | nt | nt | nt
Cc1ccc(N(CC(=O)Nc2cc(Cl)ccc2C)S(C)(=O)=O)cc1C | nt | nt | -1 | nt | nt | nt | nt
CN(C)C(=O)c1ccc(-c2ccc([C@H]3[C@@H](CO)N4CCCCN(C(=O)C5CC5)C[C@@H]34)cc2)cc1 | 0 | 66 | nt | nt | nt | nt | nt
COc1ccc(S(=O)(=O)N(C)C[C@@H]2Oc3c(NC(=O)c4nc5ccccc5s4)cccc3C(=O)N([C@H](C)CO)C[C@@H]2C)cc1 | -4 | 112* | -1 | 99* | 111* | 38* | 51*
COc1ccc(CNC(=O)C[C@@H]2C[C@H]3c4cc(N(C)C)ccc4O[C@H]3[C@@H](CO)O2)cc1 | 2 | -18 | -2 | nt | nt | nt | nt
SMILES | KDM4C inh | T cruzi growth-1 | IDH1 R132H inh | T cruzi growth-2 | T cruzi growth-3 | 3T3 cytotox | NIH3T3 tox 2
Cc1ccccc1-c1ccc([C@H]2[C@@H](CO)N3CCCCN(Cc4cccnc4)C[C@H]23)cc1 | -1 | 109* | nt | 106* | 91 | 46* | 106*
C[C@@H]1CN([C@H](C)CO)C(=O)c2cc(/C=C/c3ccccc3)cnc2O[C@H]1CN(C)C(=O)Nc1ccccc1F | -4 | 124* | 1 | 109* | 104* | 10 | ?
CC(C)CC#Cc1ccc2c(c1)O[C@@H](CN(C)C)[C@@H](C)CN([C@@H](C)CO)S2(=O)=O | 0 | 26 | -1 | nt | nt | nt | nt
Cc1noc(C)c1NC(=O)Nc1ccc2c(c1)C(=O)N([C@@H](C)CO)C[C@@H](C)[C@@H](CN(C)S(=O)(=O)c1ccc(Cl)cc1)OCCCC[C@@H](C)O2 | -2 | 72 | 2 | nt | nt | nt | nt
C[C@H]1CN([C@@H](C)CO)S(=O)(=O)c2ccc(-c3cncnc3)cc2O[C@@H]1CN(C)Cc1ccccc1 | 0 | 106* | 9 | ? | 100* | 18 | 31*
Cc1cccc(-c2ccc([C@H]3[C@@H](CO)N4CCCCN(Cc5cncnc5)C[C@@H]34)cc2)c1 | 2 | 106* | nt | 95* | 85 | 37* | 102*
COc1cccc(-c2ccc3c(c2)[C@H]2[C@H](CCN2S(=O)(=O)c2ccccc2OC)[C@H](CO)N3)c1 | 1 | ? | nt | 102* | 91 | -9 | -36
COc1ccccc1C#Cc1ccc([C@@H]2[C@H]3CN(C(=O)C4CCC4)CCCCN3[C@H]2CO)cc1 | 14 | 97* | nt | 102* | 94 | 56* | 105*
